Activity and inhibition data for four compounds are collected here from ChEMBL document CHEMBL1156662, “Tetracyclic terpenoids from Dasyscyphus niveus, dasyscyphins D and E” (2008).

One assay deals with Paecilomyces variotii. The assay is described as follows: Antifungal activity against Paecilomyces variotii DSM 1961 at 50 ug/mL by disk diffusion assay. Type of assay: functional, organism-based. On the technique in general: Agar diffusion results depend on both activity and mobility in agar.
The test system of the next assay is Rhizomucor miehei. The assay is described as follows: Antifungal activity against Rhizomucor miehei Tu 284 at 50 ug/mL by disk diffusion assay. Type of assay: functional, organism-based.
For the next assay, the system named is Eremothecium coryli. The assay is described as follows: Antifungal activity against Nematospora coylii ATTC 10647 at 50 ug/mL by disk diffusion assay. Type of assay: functional, organism-based.
Another assay concerns HeLa. The assay is described as follows: Cytotoxic activity against human HeLa S3 cells up to 50 ug/mL. Type of assay: functional, cell-based. The method in brief: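 HeLa S3 human cervix carcinoma cells were grown in DMEM with penicillin G (65 µg/mL) and streptomycin sulfate (100 µg/mL). Cells at 10⁵/mL were exposed to compound in microtiter wells at 37 °C in humidified 5% CO2. Viable cells were counted by microscopy at 24 and 48 h.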

Assay [1] has as its system Pyricularia oryzae. The assay is described as follows: Antifungal activity against Magnaporthe grisea 70-15 at 20 ug/mL after 18 hrs by conidia germination assay. Type of assay: functional, organism-based. The method in brief:
(§1)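 M. grisea strain 70-15 conidia suspended in water at 5 × 10⁴/mL and exposed to compound. After 18 h, germination was scored microscopically against an inhibitor-free control. Conidia counted as affected were those that had not germinated or whose germ tubes were under 30% of control length.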

The subject of another assay is Penicillium chrysogenum. The assay is described as follows: Antifungal activity against Penicillium chrysogenum DSM 848 at 50 ug/mL by disk diffusion assay. Type of assay: functional, organism-based.
Assay [2] has as its system Pyricularia oryzae. In words: Antifungal activity against Magnaporthe grisea 70-15 after 18 hrs by conidia germination assay. Type of assay: functional, organism-based. The method in brief:
as §1

The subject of assay [3] is Pyricularia oryzae. In words: Antifungal activity against Magnaporthe grisea 70-15 at 25 ug/mL after 18 hrs by conidia germination assay. Type of assay: functional. To be noted: 70-15, 18 h. The method in brief:
as §1

Structures are written as SMILES. Calls of active or inactive are those of the source. No cut-off for these calls is given here.

In the case of `Cc1ccc2c(c1O)[C@@]1(C)CC[C@H]3C(C)(C)[C@@H](O)CC[C@]3(C)[C@H]1C2`, the outcome with Paecilomyces variotii, with Rhizomucor miehei, in the assay on Eremothecium coryli, in the assay on HeLa and with Penicillium chrysogenum was inactive. Further, in the assay with Pyricularia oryzae [1], the outcome was Active.

For `CC(O)(CC(=O)O)CC(=O)OCC1=C[C@@]2(O)[C@H](C[C@@H]3[C@@]4(C)CCCC(C)(C)[C@@H]4CC[C@@]32C)C(=O)C1=O` (some centres undefined), in the assay with Pyricularia oryzae [2], the outcome was Active.

For the compound `COCc1cc(O)c2c(c1O)[C@@]1(C)CC[C@H]3C(C)(C)CCC[C@]3(C)[C@H]1C2`, in the assay on Pyricularia oryzae [2], the outcome was Active.

The inhibition is the change of the read-out against control, counted positive when it falls. Higher therefore signals strong suppression. Regarding `Cc1ccc2c(c1O)[C@@]1(C)CC[C@@H]3[C@](C)(CCC[C@]3(C)O)[C@H]1C2` [DASYSCYPHIN E], testing at 25 µg/mL in the assay with Pyricularia oryzae [3] gave an inhibition of 100%.
